Laboratory results reported in ChEMBL document CHEMBL1221205, “Structural and mechanistic basis of penicillin-binding protein inhibition by lactivicins” (Nat Chem Biol, 2007).
Converted amounts (≈) assume the structure as drawn.

Experiments:
Streptococcus pneumoniae [1] = experiment: Antibacterial activity against penicillin-sensitive Streptococcus pneumoniae R6 […]; type: functional
How it was run: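 Strain grown in Todd-Hewitt medium at 37 °C to OD600 0.3, then plated on Columbia blood agar with 5% horse blood containing compound at 0 to 100 µg ml-1. MIC taken as the concentration giving visible growth arrest on plates.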

Streptococcus pneumoniae [2] = experiment: Ratio of MIC for penicillin-resistant Streptococcus pneumoniae 38030509 to MIC for penicillin-sensitive Streptococcus pneumoniae R6; type: functional
How it was run: (§1)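 Strains grown in Todd-Hewitt medium at 37 °C to OD600 0.3, then plated on Columbia blood agar with 5% horse blood containing LTV or PLTV at 0 to 100 µg ml-1. MIC taken as the concentration at visually determined growth arrest on plates. Ratio lines compare resistant-strain MIC with the R6 MIC obtained the same way.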

Streptococcus pneumoniae [3] = experiment: Antibacterial activity against penicillin-resistant Streptococcus pneumoniae 38040505 […]; type: functional; how it was run: as §1
Streptococcus pneumoniae [4] = experiment: Antibacterial activity against penicillin-resistant Streptococcus pneumoniae 5204 […]; type: functional; how it was run: as §1
Streptococcus pneumoniae [5] = experiment: Ratio of MIC for penicillin-resistant Streptococcus pneumoniae 38040505 to MIC for penicillin-sensitive Streptococcus pneumoniae R6; type: functional; how it was run: as §1
Streptococcus pneumoniae [6] = experiment: Ratio of MIC for penicillin-resistant Streptococcus pneumoniae 4790 to MIC for penicillin-sensitive Streptococcus pneumoniae R6; type: functional; how it was run: as §1
Streptococcus pneumoniae [7] = experiment: Antibacterial activity against penicillin-resistant Streptococcus pneumoniae 38030509 […]; type: functional; how it was run: as §1
Streptococcus pneumoniae [8] = experiment: Ratio of MIC for penicillin-resistant Streptococcus pneumoniae 5204 to MIC for penicillin-sensitive Streptococcus pneumoniae R6; type: functional; how it was run: as §1
Streptococcus pneumoniae [9] = experiment: Antibacterial activity against penicillin-resistant Streptococcus pneumoniae 4790 […]; type: functional; how it was run: as §1
[10] = biological target: T1, Penicillin-binding protein 2x (Streptococcus pneumoniae serotype 4 (strain ATCC BAA-334 / TIGR4), UniProt P14677); experiment: Inhibition of penicillin-resistant Streptococcus pneumoniae 5204 PBP2x after 120 mins by SDS-PAGE
How it was run: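 PBP2x-5204 (0.8 µM) preincubated with LTV for 120 min, then remaining active PBP counterlabeled with 10 µM fluorescein-ampicillin for 40 min. Bands resolved by SDS-PAGE with fluorescence imaging; background subtracted. IC50 fitted from residual activity versus inhibitor concentration. Kinetic work at 30 °C in 10 mM sodium phosphate pH 7.0.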

[11] = biological target: T1, Penicillin-binding protein 2x; experiment: Inhibition of penicillin-resistant Streptococcus pneumoniae 5204 PBP2x after 60 mins by SDS-PAGE
How it was run: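 PBP2x-5204 (0.8 µM) preincubated with PLTV for 60 min in 10 mM sodium phosphate pH 7.0, 30 °C, with 1% dimethylformamide. Residual active enzyme counterlabeled with 10 µM fluorescein-ampicillin for 40 min, then analyzed by SDS-PAGE and fluorescence. IC50 fitted from background-subtracted residual activity against inhibitor concentration.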

T1 sequence (P14677 whole entry, looked up): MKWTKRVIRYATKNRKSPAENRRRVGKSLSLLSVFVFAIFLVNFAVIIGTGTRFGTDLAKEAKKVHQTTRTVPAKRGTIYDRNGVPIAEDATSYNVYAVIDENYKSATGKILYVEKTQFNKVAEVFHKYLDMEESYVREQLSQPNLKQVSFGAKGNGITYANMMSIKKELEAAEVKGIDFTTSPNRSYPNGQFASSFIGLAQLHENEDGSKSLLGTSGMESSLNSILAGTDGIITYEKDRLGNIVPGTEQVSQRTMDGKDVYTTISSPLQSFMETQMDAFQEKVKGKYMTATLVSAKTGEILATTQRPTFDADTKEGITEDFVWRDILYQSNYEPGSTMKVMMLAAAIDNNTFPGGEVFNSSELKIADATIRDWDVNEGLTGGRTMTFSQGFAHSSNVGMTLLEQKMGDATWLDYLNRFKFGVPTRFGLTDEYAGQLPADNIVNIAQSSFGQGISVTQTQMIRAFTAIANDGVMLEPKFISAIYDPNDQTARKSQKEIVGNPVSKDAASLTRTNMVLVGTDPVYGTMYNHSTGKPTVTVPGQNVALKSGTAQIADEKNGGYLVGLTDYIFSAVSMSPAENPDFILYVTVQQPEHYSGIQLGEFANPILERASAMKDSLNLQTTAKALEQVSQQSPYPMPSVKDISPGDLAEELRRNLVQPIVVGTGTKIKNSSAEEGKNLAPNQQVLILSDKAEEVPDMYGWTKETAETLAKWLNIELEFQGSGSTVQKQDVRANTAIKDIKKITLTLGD

`CC1(C)S[C@@H]2[C@H](NC(=O)Cc3ccccc3)C(=O)N2[C@H]1C(=O)O` [PENICILLIN G] showed an MIC (Streptococcus pneumoniae [1]) of 0.01 µg/mL (≈ 0.0299 µM), a Ratio (Streptococcus pneumoniae [2]) of 150 and an MIC (Streptococcus pneumoniae [3]) of 1.5 µg/mL (≈ 4.49 µM). For the same molecule, the MIC (Streptococcus pneumoniae [4]) was 6 µg/mL (≈ 17.9 µM), the Ratio (Streptococcus pneumoniae [5]) was 150 and the Ratio (Streptococcus pneumoniae [6]) was 150. For the same molecule, the MIC (Streptococcus pneumoniae [7]) was 2 µg/mL (≈ 5.98 µM), the Ratio (Streptococcus pneumoniae [8]) was 150 and the MIC (Streptococcus pneumoniae [9]) was 1.5 µg/mL (≈ 4.49 µM).

`CC(=O)NC1CON(C2(C(=O)O)CCC(=O)O2)C1=O` (centres undefined) [LACTIVICIN] showed an MIC (Streptococcus pneumoniae [1]) of 2 µg/mL (≈ 7.35 µM), a Ratio (Streptococcus pneumoniae [2]) of 5 and an MIC (Streptococcus pneumoniae [3]) of 10 µg/mL (≈ 36.7 µM). It also gave an MIC (Streptococcus pneumoniae [4]) of over 20 µg/mL, a Ratio (Streptococcus pneumoniae [5]) of 5 and an IC50 [10] of 150 µM. For the same molecule, the Ratio (Streptococcus pneumoniae [6]) was 5, the MIC (Streptococcus pneumoniae [7]) was 20 µg/mL (≈ 73.5 µM) and the Ratio (Streptococcus pneumoniae [8]) was 5. It also gave an MIC (Streptococcus pneumoniae [9]) of 20 µg/mL (≈ 73.5 µM).

Work on `O=C(COc1ccccc1)N[C@H]1CON([C@@]2(C(=O)O)CCC(=O)O2)C1=O` [PHENOXYACETYL LACTIVICIN] yielded an MIC (Streptococcus pneumoniae [1]) of 15 µg/mL (≈ 41.2 µM), a Ratio (Streptococcus pneumoniae [2]) of 5.3 and an MIC (Streptococcus pneumoniae [3]) of 80 µg/mL (≈ 220 µM). For the same molecule, the MIC (Streptococcus pneumoniae [4]) was 90 µg/mL (≈ 247 µM), the IC50 [11] was 7.9 µM and the Ratio (Streptococcus pneumoniae [5]) was 5.3. For the same molecule, the Ratio (Streptococcus pneumoniae [6]) was 5.3, the MIC (Streptococcus pneumoniae [7]) was over 100 µg/mL and the Ratio (Streptococcus pneumoniae [8]) was 5.3. For the same molecule, the MIC (Streptococcus pneumoniae [9]) was over 100 µg/mL.
